Assay results taken from ChEMBL document CHEMBL1157042, “Triazole incorporated thiazoles as a new class of anticonvulsants: design, synthesis and in vivo screening” (Eur J Med Chem, 2010).
The source made the active and inactive calls.

Columns and labels:
[1] = Neurotoxicity in ip dosed Swiss albino mouse after 4 hrs; assay type: toxicity, organism-based; conditions: in vivo
In short: (§1)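 Albino mice of either sex (25–30 g), 6 per group, received i.p. doses of 30, 100 and 300 mg/kg in polyethylene glycol. Trained mice were tested on the rotorod at 0.5 h and 4.0 h. Neurotoxicity was failure to keep balance on the rod for at least 1 min in each trial. The value recorded is the minimum dose affecting half or more of the mice.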

Mus musculus [2] = test: Anticonvulsant activity in ip dosed Swiss albino mouse assessed as inhibition of maximum electric shock-induced motor impairment after 4 hrs; assay type: functional; conditions: read-out: MED
Mus musculus [3] = test: Anticonvulsant activity in Swiss albino mouse assessed as inhibition of PTZ-induced motor impairment at 300 mg/kg, ip after 0.5 hrs; assay type: functional, organism-based; set-up: dose 300 mg/kg
In short: (§2)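 Albino mice of either sex (25–30 g), 6 per group. Test compound was given i.p. in polyethylene glycol at 30, 100 or 300 mg/kg, and subcutaneous pentylenetetrazole challenge followed 0.5 h or 4.0 h later. Activity was scored as protection in half or more of the mice.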

[4] = Neurotoxicity in ip dosed Swiss albino mouse after 0.5 hrs; assay type: toxicity, organism-based; conditions: in vivo; in short: as §1
Mus musculus [5] = test: Anticonvulsant activity in Swiss albino mouse assessed as inhibition of PTZ-induced motor impairment at 300 mg/kg, ip after 4 hrs; assay type: functional, organism-based; set-up: dose 300 mg/kg; in short: as §2
Mus musculus [6] = test: Anticonvulsant activity in ip dosed Swiss albino mouse assessed as inhibition of maximum electric shock-induced motor impairment after 0.5 hrs; assay type: functional; conditions: read-out: MED
Mus musculus [7] = test: Anticonvulsant activity in Swiss albino mouse assessed as inhibition of maximum electric shock-induced motor impairment at 300 mg/kg, ip after 0.5 hrs; assay type: functional, organism-based; set-up: dose 300 mg/kg
In short: (§3)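 Albino mice of either sex (25–30 g), 6 per group, given drug i.p. in polyethylene glycol at 30, 100 and 300 mg/kg. Maximal electroshock was applied at 0.5 h and 4.0 h. Protection meant abolition of hind limb tonic extension.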

Mus musculus [8] = test: Neurotoxicity in Swiss albino mouse at 300 mg/kg, ip after 0.5 hrs; assay type: toxicity, organism-based; set-up: dose 300 mg/kg, route intraperitoneal; conditions: in vivo
Mus musculus [9] = test: Anticonvulsant activity in ip dosed Swiss albino mouse assessed as inhibition of PTZ-induced motor impairment after 0.5 hrs; assay type: functional; conditions: read-out: MED
In short: (§4)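 Albino mice of either sex (25–30 g), 6 per group, dosed i.p. in polyethylene glycol at 30, 100 or 300 mg/kg. Subcutaneous pentylenetetrazole was given at 0.5 h or 4.0 h, and mice were watched for 30 min. Protection meant no threshold seizure (single clonic spasm episode of at least 5 s). The value is the minimum dose protecting half or more.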

Mus musculus [10] = test: Neurotoxicity in Swiss albino mouse at 300 mg/kg, ip after 4 hrs; assay type: toxicity, organism-based; set-up: dose 300 mg/kg, route intraperitoneal; conditions: in vivo
Mus musculus [11] = test: Anticonvulsant activity in ip dosed Swiss albino mouse assessed as inhibition of PTZ-induced motor impairment after 4 hrs; assay type: functional; conditions: read-out: MED; in short: as §4
Mus musculus [12] = test: Anticonvulsant activity in ip dosed Swiss albino mouse assessed as inhibition of maximum electric shock-induced motor impairment; assay type: functional
Mus musculus [13] = test: Anticonvulsant activity in ip dosed Swiss albino mouse assessed as inhibition of PTZ-induced motor impairment; assay type: functional
Mus musculus [14] = test: Anticonvulsant activity in Swiss albino mouse assessed as inhibition of maximum electric shock-induced motor impairment at 300 mg/kg, ip after 4 hrs; assay type: functional, organism-based; set-up: dose 300 mg/kg; in short: as §3

Structure (SMILES)	MTD at 4 h [1]	minimal effective dose (Mus musculus [2])	inhibition (Mus musculus [3])	MTD at 0.5 h [4]	inhibition (Mus musculus [5])	minimal effective dose (Mus musculus [6])	inhibition (Mus musculus [7])	Activity (Mus musculus [8])	minimal effective dose (Mus musculus [9])	Activity (Mus musculus [10])	minimal effective dose (Mus musculus [11])	ED50 (Mus musculus [12])	ED50 (Mus musculus [13])	inhibition (Mus musculus [14])
COc1ccccc1-n1c(Nc2nc(-c3ccc([N+](=O)[O-])cc3)cs2)n[nH]c1=S	300 mg/kg	100 mg/kg	inactive	100 mg/kg	inactive	100 mg/kg								
Cc1ccc(-n2c(Nc3nc(-c4ccccc4)cs3)n[nH]c2=S)cc1		300 mg/kg			inactive		inactive	Non-toxic	300 mg/kg	Non-toxic				
Cc1ccc(-n2c(Nc3nc(-c4ccc(Br)cc4)cs3)n[nH]c2=S)cc1	100 mg/kg	300 mg/kg				100 mg/kg		Non-toxic	300 mg/kg		300 mg/kg			
NC(=O)N1c2ccccc2C=Cc2ccccc21 [CARBAMAZEPINE]												8.8 mg/kg	> 100 mg/kg	
Cc1ccccc1-n1c(Nc2nc(-c3ccccc3)cs2)n[nH]c1=S	300 mg/kg		inactive		inactive	100 mg/kg		Non-toxic						inactive
CCC1(c2ccccc2)C(=O)NC(=O)NC1=O [PHENOBARBITAL]	300 mg/kg	30 mg/kg		100 mg/kg		100 mg/kg						21.8 mg/kg	13.2 mg/kg	
COc1ccccc1-n1c(Nc2nc(-c3ccc(Cl)cc3)cs2)n[nH]c1=S		100 mg/kg		300 mg/kg	inactive	100 mg/kg			100 mg/kg	Non-toxic				
COc1ccccc1-n1c(Nc2nc(-c3ccccc3)cs2)n[nH]c1=S		300 mg/kg	inactive		inactive	100 mg/kg		Non-toxic		Non-toxic				
COc1ccc(-n2c(Nc3nc(-c4ccccc4)cs3)n[nH]c2=S)cc1		100 mg/kg	inactive			100 mg/kg		Non-toxic		Non-toxic	300 mg/kg			
Cc1ccc(-n2c(Nc3nc(-c4ccc([N+](=O)[O-])cc4)cs3)n[nH]c2=S)cc1	100 mg/kg	300 mg/kg		100 mg/kg	inactive	100 mg/kg			300 mg/kg					
CCCC(CCC)C(=O)[O-].[Na+] [VALPROATE SODIUM]													149 mg/kg	
Cc1ccccc1-n1c(Nc2nc(-c3ccc(Cl)cc3)cs2)n[nH]c1=S	300 mg/kg		inactive	300 mg/kg		100 mg/kg					300 mg/kg			inactive
S=c1[nH]nc(Nc2nc(-c3ccc(Cl)cc3)cs2)n1-c1ccccc1		300 mg/kg	inactive		inactive		inactive	Non-toxic		Non-toxic				
O=[N+]([O-])c1ccc(-c2csc(Nc3n[nH]c(=S)n3-c3ccccc3)n2)cc1	300 mg/kg	300 mg/kg	inactive	300 mg/kg	inactive		inactive							
Cc1ccc(-n2c(Nc3nc(-c4ccc(Cl)cc4)cs3)n[nH]c2=S)cc1	300 mg/kg	300 mg/kg	inactive		inactive	300 mg/kg		Non-toxic						
CCC1(C)CC(=O)NC1=O (stereo not drawn) [ETHOSUXIMIDE]			inactive				inactive	Non-toxic	100 mg/kg	Non-toxic	300 mg/kg			inactive
COc1ccc(-n2c(Nc3nc(-c4ccc(Br)cc4)cs3)n[nH]c2=S)cc1		300 mg/kg	inactive		inactive	300 mg/kg		Non-toxic		Non-toxic				
S=c1[nH]nc(Nc2nc(-c3ccccc3)cs2)n1-c1ccccc1	300 mg/kg		inactive			300 mg/kg		Non-toxic			300 mg/kg			inactive
Cc1ccccc1-n1c(Nc2nc(-c3ccc([N+](=O)[O-])cc3)cs2)n[nH]c1=S	100 mg/kg	100 mg/kg		300 mg/kg		100 mg/kg			100 mg/kg		300 mg/kg			
S=c1[nH]nc(Nc2nc(-c3ccc(Br)cc3)cs2)n1-c1ccccc1	300 mg/kg	300 mg/kg	inactive		inactive			Non-toxic						
COc1ccccc1-n1c(Nc2nc(-c3ccc(Br)cc3)cs2)n[nH]c1=S	300 mg/kg	300 mg/kg	inactive	100 mg/kg	inactive	300 mg/kg								
COc1ccc(-n2c(Nc3nc(-c4ccc([N+](=O)[O-])cc4)cs3)n[nH]c2=S)cc1	300 mg/kg	300 mg/kg	inactive			100 mg/kg		Non-toxic			300 mg/kg			
